Measured values from ChEMBL document CHEMBL1151736, “Design, synthesis, and biological evaluation of a series of 2-hydroxyisoquinoline-1,3(2H,4H)-diones as dual inhibitors of human immunodeficiency virus type 1 integrase and the reverse transcriptase RNase H domain” (J Med Chem, 2008).

Tests used:
[1] = molecular target: Human immunodeficiency virus type 1 reverse transcriptase (Human immunodeficiency virus 1) (UniProt Q72547); experiment: Inhibition of HIV1 reverse transcriptase at 50 uM
In short: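 RNA-dependent DNA polymerase activity: recombinant RT preincubated 10 min at 37 °C with compound (1.0, 10.0, 50.0 µM), then 10 min at 37 °C with poly(A)-oligo(dT) 20 µg/mL, 20 µM dTTP plus [3H]dTTP, 5 mM MgCl2, 100 mM KCl, 10 mM DTT, 50 mM Tris-HCl pH 8.0; TCA-precipitated radioactivity on nitrocellulose; percent inhibition.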

[2] = molecular target: T1, Human immunodeficiency virus type 1 integrase (Human immunodeficiency virus 1, UniProt Q7ZJM1)
T1 sequence (Q7ZJM1 whole entry): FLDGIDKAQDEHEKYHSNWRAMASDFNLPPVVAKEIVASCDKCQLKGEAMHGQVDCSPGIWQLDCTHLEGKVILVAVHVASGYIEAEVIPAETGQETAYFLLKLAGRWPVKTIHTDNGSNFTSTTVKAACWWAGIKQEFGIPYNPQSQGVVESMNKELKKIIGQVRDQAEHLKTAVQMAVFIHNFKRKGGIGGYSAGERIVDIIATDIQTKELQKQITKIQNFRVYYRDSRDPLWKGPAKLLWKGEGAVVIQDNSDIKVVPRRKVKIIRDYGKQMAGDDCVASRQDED

[3] = tested on: Human immunodeficiency virus 1; experiment: Selectivity ratio of IC50 for HIV1 RNase H to IC50 for HIV1 integrase
In short: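 Ratio of the RNase H IC50 to the overall-integrase IC50. For RNase H, recombinant HIV-1 RT (4.5 pmol) was preincubated with compound for 10 min at 37 °C. It then ran 10 min at 37 °C on a 3H-RNA/DNA duplex with 6 mM MgCl2 and 80 mM KCl at pH 8.0, read by TCA-precipitated radioactivity. For integrase, ELISA used 1.6 µM integrase and 7 nM biotin/digoxigenin oligos with 10 mM MgCl2, 1 h at 37 °C.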

[4] = tested on: Human immunodeficiency virus 1; experiment: Antiviral activity against HIV1 3B infected in human MT4 cells assessed as inhibition virus-induced cytopathic effect by MTT assay; type: functional, organism-based; conditions: Human immunodeficiency virus 1, 3B
[5] = molecular target: T1, Human immunodeficiency virus type 1 integrase; remark: listed apart in the source
[6] = Inhibition of HIV1 RNase H; parameters: species or system Human immunodeficiency virus 1
[7] = molecular target: T1, Human immunodeficiency virus type 1 integrase; remark: listed apart in the source
[8] = Cytotoxicity against human MT4 cells by MTT assay; type: cell-based

Row | SMILES | inhibition [1] | IC50 [2] | Ratio IC50 [3] | EC50 [4] | IC50 [5] | IC50 [6] | IC50 [7] | CC50 [8]
1 | O=C(Cc1ccc(F)cc1)Nc1ccc2c(c1)C(=O)N(O)C(=O)C2 | 40% | 0.75 µM | 272 | > 116 µM | 0.02 µM | 35.3 µM | 0.13 µM | > 116 µM
2 | O=C1Cc2ccc(I)cc2C(=O)N1O | 40% | – | 48.3 | > 70 µM | – | 58 µM | 1.22 µM | > 70 µM
3 | O=C(Cc1ccccc1)Nc1ccc2c(c1)C(=O)N(O)C(=O)C2 | 40% | 7.79 µM | > 889 | > 121 µM | 0.1 µM | > 80 µM | 0.09 µM | > 121 µM
4 | O=C1Cc2ccc(-c3ccc(O)c(O)c3)cc2C(=O)N1O | 70% | – | 11.8 | > 89 µM | – | 6.6 µM | 0.56 µM | > 89 µM
5 | O=C(Nc1ccc2c(c1)C(=O)N(O)C(=O)C2)c1cccc([N+](=O)[O-])c1 | 40% | – | 1.2 | – | – | 10.8 µM | 8.9 µM | –
6 | O=C1Cc2ccc(Cl)cc2C(=O)N1O | 40% | – | 36.1 | > 48 µM | – | 28.9 µM | 0.8 µM | > 48 µM
7 | O=C1Cc2ccc(-c3ccc(O)cc3)cc2C(=O)N1O | 50% | – | 1.3 | > 186 µM | – | 7.2 µM | 5.42 µM | > 186 µM
8 | CCCCC(=O)Nc1ccc2c(c1)C(=O)N(O)C(=O)C2 | 40% | – | > 4.2 | > 250 µM | – | > 80 µM | 18.8 µM | > 250 µM
9 | O=C1Cc2ccc(O)cc2C(=O)N1O | 40% | – | 17 | > 48 µM | – | 37.4 µM | 2.22 µM | > 48 µM
10 | O=C(Nc1ccc2c(c1)C(=O)N(O)C(=O)C2)c1ccccc1 | 40% | – | 4.7 | 22 µM | – | 5.7 µM | 1.24 µM | 84 µM
11 | O=C1Cc2ccc(Br)cc2C(=O)N1O | 40% | 1.4 µM | > 166 | > 64 µM | 0.9 µM | > 96 µM | 0.58 µM | > 64 µM
12 | O=C1Cc2ccc([N+](=O)[O-])cc2C(=O)N1O | 40% | – | 5.6 | > 205 µM | – | 48 µM | 8.5 µM | > 205 µM
13 | O=C1Cc2ccc(-c3ccc(C(F)(F)F)cc3)cc2C(=O)N1O | 40% | – | 5.9 | > 47 µM | – | 10.7 µM | 1.8 µM | > 47 µM
14 | O=C1Cc2ccccc2C(=O)N1O | 40% | – | – | – | – | 5.9 µM | 6.32 µM | –
15 | O=C(Nc1ccc2c(c1)C(=O)N(O)C(=O)C2)c1ccc(F)cc1 | 40% | – | 17.3 | > 120 µM | – | 7.1 µM | 0.41 µM | > 120 µM
16 | CC(=O)Nc1ccc2c(c1)C(=O)N(O)C(=O)C2 | 40% | – | 69 | 148 µM | – | 40.7 µM | 0.59 µM | > 250 µM
17 | O=C1Cc2ccc(-c3ccc(F)cc3)cc2C(=O)N1O | 60% | – | 15.8 | > 46 µM | – | 22.2 µM | 1.47 µM | > 46 µM
18 | O=C1Cc2ccc(-c3ccccc3)cc2C(=O)N1O | 40% | – | > 47 | > 66 µM | – | > 80 µM | 1.73 µM | > 66 µM
